# In PubChem BioAssay AID492951 (Molecular Libraries Program, Specialized Chemistry Center, …, 2010):
# Values without a mark were called inactive. Active and inactive are the calls of the source.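 The calls were made as follows: active = inhibition above 10%; inactive = the rest.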
# Molecular target: Hexokinase-4 (Homo sapiens) (UniProt P35557)
# Assay: human glucokinase inhibition, counter-screen for TbHK1 inhibitor project, biochemical, recombinant hGlck (AID 492951)
# Conditions: G6PDH-coupled NADH absorbance 340 nm, at 10 µM; hits give high values
# Procedure, shortened: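 Material: Recombinant human glucokinase, G6PDH-coupled | Medium: TEA buffer pH 7.9 with 3.3 mM MgCl2, 0.75 mM NAD+ | Also added: 20 mM glucose as reaction starter, plus 1 mM ATP | Compound dosing: One dose, 10 µM final | Schedule: 10 min preincubation at room temperature | Measured by: A340 of NADH | Repeats: Three replicates per compound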
# Sequence of Hexokinase-4 (Homo sapiens) (P35557 whole entry, looked up): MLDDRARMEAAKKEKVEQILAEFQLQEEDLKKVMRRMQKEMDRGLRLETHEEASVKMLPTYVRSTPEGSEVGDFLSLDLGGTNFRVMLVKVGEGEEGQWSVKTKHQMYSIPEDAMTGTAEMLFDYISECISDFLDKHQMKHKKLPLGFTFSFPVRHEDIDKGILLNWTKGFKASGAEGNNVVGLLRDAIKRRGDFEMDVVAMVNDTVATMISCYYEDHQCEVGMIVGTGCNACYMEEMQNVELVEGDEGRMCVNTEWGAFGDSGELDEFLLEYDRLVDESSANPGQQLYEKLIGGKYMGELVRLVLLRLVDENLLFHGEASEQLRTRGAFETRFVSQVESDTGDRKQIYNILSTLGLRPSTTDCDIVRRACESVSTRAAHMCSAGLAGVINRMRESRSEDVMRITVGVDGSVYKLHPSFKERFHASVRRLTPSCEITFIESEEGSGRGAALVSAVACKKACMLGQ
Compound,inhibition,outcome
N#Cc1ccccc1NC(=O)Cn1sc2ccccc2c1=O,10.9% (active),–
N#Cc1ccc2c(=O)n(-c3ccccc3)sc2c1,54% (active),–
O=C(O)c1ccc(Cl)cc1NC(=O)C1CCOCC1,–,inactive
Cc1cccc(C(=O)Nc2cc(Cl)ccc2C(=O)O)c1,–,inactive
COc1ccc(C(=O)Nc2cc(Cl)ccc2C(=O)O)cc1OC,20.1% (active),–
COc1ccc(C(=O)Nc2cc(-c3ccccc3)ccc2C(=O)O)cc1,–,inactive
COc1ccc(C(=O)Nc2cc(I)ccc2C(=O)O)cc1,–,inactive
Cc1ccc(C(=O)Nc2cc(Cl)ccc2C(=O)O)c(C)c1,12.5% (active),–
O=C(Nc1cc(Cl)ccc1C(=O)O)c1ccc(OC(F)(F)F)cc1,13.1% (active),–
COc1ccc(C(=O)Nc2cc(Cl)c(Br)cc2C(=O)O)cc1,22.3% (active),–
O=C(Cn1sc2ccccc2c1=O)Nc1cccc(C(F)(F)F)c1,9.3%,–
COc1cc(C(=O)Nc2cc(Cl)ccc2C(=O)O)cc(OC)c1OC,–,inactive
CC(C)(C)c1ccc(C(=O)N2CCC(=O)c3ccc(Cl)cc32)cc1,–,inactive
O=C(Cn1sc2ccccc2c1=O)Nc1ccccc1C(F)(F)F,11.1% (active),–
COc1ccc(C(=O)Nc2cc(C(F)(F)F)ccc2C(=O)O)cc1,10.5% (active),–
O=c1c2ccccc2sn1-c1cccc(F)c1,28.2% (active),–
O=C(O)c1ccccc1NC(=O)c1ccccc1C(=O)O,–,inactive
Cc1ccc(C(=O)Nc2cc(Cl)ccc2C(=O)O)cc1C,–,inactive
N#Cc1ccc(NC(=O)Cn2sc3ccccc3c2=O)cc1,–,inactive

Compound,inhibition,outcome
CN(C)c1cccc(NC(=O)Cn2sc3ccccc3c2=O)c1,16.7% (active),–
O=c1c2ccccc2sn1-c1ccc(Cl)cc1,35.6% (active),–
O=c1c2cc(N3CCOCC3)ccc2sn1-c1ccccc1,–,inactive
COc1ccc(C(=O)NC(CC(=O)O)c2ccc(Cl)cc2)cc1 (stereo not drawn),–,inactive
CN(C)S(=O)(=O)c1cccc(-n2sc3ccccc3c2=O)c1,22.1% (active),–
O=C(Nc1ccccc1)c1cc(F)ccc1S,3.6%,–
COc1ccccc1-n1sc2ccccc2c1=O,55% (active),–
O=c1c2ccccc2sn1-c1ccc(Cl)cc1Cl,65.6% (active),–
Cc1cc(C(C#N)c2ccc(Cl)cc2)c(Cl)cc1NC(=O)c1cc(I)cc(I)c1O (stereo not drawn),24.3% (active),–
COc1cccc(-n2sc3ccccc3c2=O)c1,49.9% (active),–
COC(=O)c1cc(Cl)ccc1NC(=O)c1ccc(OC)cc1,–,inactive
CCCCCCCC(=O)Nc1cc(Cl)ccc1C(=O)O,–,inactive
COc1ccc(C(=O)NCC(=O)O)cc1,20.5% (active),–
CC(C(=O)Nc1ccccc1)n1sc2ccccc2c1=O (stereo not drawn),9.6%,–
COc1ccc(N2C(=O)c3ccc(Cl)cc3C2=O)cc1,–,inactive
O=C(Nc1cc(Cl)ccc1C(=O)O)c1ccoc1,–,inactive
CC(=O)Nc1cc(Cl)ccc1C(=O)O,–,inactive
O=C(Nc1cc(Cl)ccc1C(=O)O)c1ccsc1,–,inactive
COc1ccc(C(=O)Nc2cc(Cl)ccc2S(N)(=O)=O)cc1,11.1% (active),–
